The values that follow come from ChEMBL document CHEMBL4251648, “Synthesis and bioevaluation and doking study of 1H-pyrrolo[2,3-b]pyridine derivatives bearing aromatic hydrazone moiety as c-Met inhibitors” (Eur J Med Chem, 2018).

Usually IC50 stands for the midpoint of a concentration-inhibition curve.

Holding throughout (format): functional, cell-based
One experiment has as its system PC-3. Kind of experiment: Antiproliferative activity against human PC3 cells after 72 hrs by MTT assay. The gist of the method:
(§1)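 Cells grown in MEM with 10% FBS. About 4×10³ cells per well, pre-incubated 24 h at 37°C in 5% CO₂. Compound added at final concentrations, then 72 h. MTT added at 5 µg/mL final for 4 h at 37°C. Tested three times; IC50 taken as the average of […] determinations.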

For a further experiment, the system named is MCF7. The experiment is described as follows: Antiproliferative activity against human MCF7 cells after 72 hrs by MTT assay. In short, it runs like this:
as §1
In general terms: Tetrazolium assays rely on reduction of a dye to a coloured formazan, in cell work by metabolically active cells.

The test system of the next experiment is A549. Kind of experiment: Antiproliferative activity against human A549 cells after 72 hrs by MTT assay. Conditions: Homo sapiens, A549, 72 h; read-out: IC50; call rule not given here. In short, it runs like this:
as §1

The subject of the next experiment is HepG2. The experiment is described as follows: Antiproliferative activity against human HepG2 cells after 72 hrs by MTT assay. The conditions noted are these: Homo sapiens, HepG2, 72 h; read-out: IC50. In short, it runs like this:
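Cells grown in MEM with 10% FBS. About 4×10³ cells per well, pre-incubated 24 h at 37°C in 5% CO₂. Compound added at final concentrations, then 72 h. MTT added at 5 µg/mL final for 4 h at 37°C. Formazan dissolved in DMSO and read at 492 nm against 630 nm reference. Tested three times; IC50 taken as the average of […] determinations.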

Setting [1] is: Homo sapiens, PC-3, 72 h, read-out: IC50.
[2] abbreviates: Homo sapiens, MCF7, 72 h, read-out: IC50.

Consider `O=C(N/N=C/c1ccc(O)c(Br)c1)Nc1ccc(Oc2ccnc3[nH]ccc23)c(F)c1`, for which the IC50 with PC-3 (setting [1]) was 28.6 µM; with MCF7 (setting [2]), 8.23 µM; with A549, 9.25 µM; in the experiment on HepG2 it was 1.36 µM.

As for `O=C(N/N=C/c1ccc(F)cc1)Nc1ccc(Oc2ccnc3[nH]ccc23)cc1`, the IC50 was 7.49 µM in the experiment on PC-3 (setting [1]), 3.72 µM in the experiment on MCF7 (setting [2]), 1.43 µM in the experiment with A549 and 3.43 µM with HepG2.

Take `O=C(N/N=C/c1ccc([N+](=O)[O-])cc1)Nc1ccc(Oc2ccnc3[nH]ccc23)cc1`: the IC50 in the experiment with PC-3 (setting [1]) stood at 28.1 µM; in the experiment on MCF7 (setting [2]) it was 15.6 µM; with A549, 2.1 µM; with HepG2, 4.62 µM.

Turning to `O=C(N/N=C/c1ccc(F)cc1)Nc1ccc(Oc2ccnc3[nH]ccc23)c(F)c1`, the IC50 in the experiment with PC-3 (setting [1]) is 2.33 µM; in the experiment with MCF7 (setting [2]), 0.8 µM; in the experiment on A549 it was 0.68 µM; with HepG2, 3.88 µM.

With `COc1ccc(/C=N/NC(=O)Nc2ccc(Oc3ccnc4[nH]ccc34)cc2)cc1`, the half-inhibitory concentration (IC50) entry in the experiment on PC-3 (pc-3) is “Not Active”; in the experiment on MCF7 (mcf7) it was “Not Active”; in the experiment with A549, 4.3 µM; with HepG2, 9.74 µM.

Turning to `CCN(CC)CCCn1cccc1/C=N/NC(=O)Nc1ccc(Oc2ccnc3[nH]ccc23)c(F)c1`, the IC50 in the experiment on PC-3 (setting [1]) was 2.95 µM; in the experiment with MCF7 (setting [2]) it was 3.39 µM; with A549, 1.21 µM; in the experiment with HepG2, 2.14 µM.

Consider `O=C(N/N=C/c1cccn1CCCN1CCOCC1)Nc1ccc(Oc2ccnc3[nH]ccc23)cc1`, for which the IC50 in the experiment on PC-3 (setting [1]) was 14.7 µM; in the experiment with MCF7 (mcf7), “Not Active”; with A549, 2.24 µM; in the experiment on HepG2, 1.69 µM.

On to `CC(C)(C)c1cc(/C=N/NC(=O)Nc2ccc(Oc3ccnc4[nH]ccc34)c(F)c2)cc(C(C)(C)C)c1O`, for which the IC50 in the experiment on PC-3 (setting [1]) stood at 10.4 µM; in the experiment with MCF7 (setting [2]) it was 0.84 µM; in the experiment with A549 it was 13.6 µM; in the experiment with HepG2, 7.22 µM.
